# Source: ChEMBL document CHEMBL2093137, “WHO-TDR NTD Screening”
# Tests used:
# [1] = WHO-TDR: Cytotoxicity; format: toxicity, cell-based; conditions: human, MRC5 cells
# Plasmodium falciparum K1 = test: WHO-TDR: Malaria; format: functional, organism-based, Homo sapiens; conditions: Erythrocyte
# Outline: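 This whole-organism screen covered 10,000 drug-likeness-filtered and reactive-group-filtered compounds from Life Chemicals. The target was the Plasmodium falciparum K1 strain in human red blood cells, and the readout was antiplasmodial IC50.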
# Trypanosoma cruzi = test: WHO-TDR: Chagas disease; format: functional, organism-based, Homo sapiens; conditions: MRC5
# Outline: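 Following previously published standard procedures, with a reference drug as positive control, a whole-organism assay was run on Trypanosoma cruzi Tulahuen CL2 beta-galactosidase strain amastigotes inside MRC-5SV2 human lung fibroblast host cells. The 10,000 compounds tested formed a diverse Life Chemicals library filtered for drug-likeness and reactive groups. Results are expressed as IC50 for antiparasitic potency.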
# [2] = test system: Trypanosoma brucei brucei; test: WHO-TDR: Human African Trypanosomiasis (HAT); format: functional, organism-based; conditions: Squib-427
# Outline: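 Screening used a 10,000-compound diverse library supplied by Life Chemicals and filtered for drug-likeness and reactive groups. Whole bloodstream-form parasites of Trypanosoma brucei Squib 427 strain were assayed according to previously published standard procedures, with reference drugs as positive controls. The reported measure is IC50, reflecting antiparasitic potency.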
# Leishmania infantum = test: WHO-TDR: Leishmaniasis; format: functional, organism-based, Mus musculus; conditions: Macrophage
# Outline: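 The screened collection came from Life Chemicals: 10,000 diverse compounds selected after filtering for drug-likeness and reactive groups. Each was tested in a whole-organism assay against Leishmania infantum MHOM/MA(BE)/67 amastigotes inside murine peritoneal macrophages, using previously published standard procedures and a reference drug as positive control. Results are IC50 values for antiparasitic potency.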
# Schistosoma mansoni = test: WHO-TDR: Schistosomiasis; format: functional; design: concentration or dose not given beside the values
# Outline: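 Values are reported as percent inhibition and IC50. They come from a whole-organism screen of a 10,000-compound diverse Life Chemicals library against larval and/or adult worms of Schistosoma mansoni, Puerto Rican strain. The library had been filtered for drug-likeness and reactive groups.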
# Onchocerca ochengi [3] = test: (§1) WHO-TDR: Onchocerciasis; format: functional; design: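 at 12.5 µM on microfilariae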
# Outline: (§2)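 Values are reported as percent inhibition and as IC50. They come from a whole-organism screen of a 10,000-compound diverse Life Chemicals library against microfilariae of Onchocerca ochengi or Onchocerca lienalis. The screen followed previously published standard procedures, with reference drugs as positive controls.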
# Onchocerca ochengi [4] = test: as §1; format: functional; design: concentration or dose not given beside the values; outline: as §2; remark: listed apart in the source
# Onchocerca lienalis = test: as §1; format: functional; design: concentration or dose not given beside the values; outline: as §2;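 note: at 12.5 µM on microfilariae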
# Brugia malayi [5] = test: (§3) WHO-TDR: Lymphatic Filariasis; format: functional; design: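 tested at 10 µM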
# Outline: (§4)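 Values are percent inhibition and IC50 from a whole-organism screen against Brugia malayi microfilariae. The compounds, 10,000 in all, came from a diverse Life Chemicals library filtered for drug-likeness and reactive groups.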
# Brugia malayi [6] = test: as §3; format: functional; design: concentration or dose not given beside the values; outline: as §4; remark: listed apart in the source
IC50 (Plasmodium falciparum K1) [µg/mL],IC50 [2] [µg/mL],IC50 (Leishmania infantum) [µg/mL],SMILES,IC50 [1] [µg/mL],IC50 (Trypanosoma cruzi) [µg/mL],% Inhibition (Schistosoma mansoni) [%],% Inhibition (Onchocerca ochengi [3]) [%],% Inhibition (Onchocerca ochengi [4]) [%],% Inhibition (Onchocerca lienalis) [%],% Inhibition (Brugia malayi [5]) [%],% Inhibition (Brugia malayi [6]) [%]
> 10.7,> 10.7,> 10.7,O=C(CC1CSc2nccc(=O)n21)Nc1ccc(Cl)c(Cl)c1 (centres undefined),> 10.7,> 10.7,0,100,0,–,–,–
> 7.84,> 7.84,> 7.84,CCCC(=O)Nc1nnc(-c2ccc(C)cc2)s1,> 7.84,> 7.84,0,–,–,0,0,100
> 13.5,0.341,4.84,CCOC(=O)c1c(NC(=O)c2cccc(C(F)(F)F)c2)sc2c1CCN(C)C2,> 13.5,4.8,0,–,–,0,33.33,0
> 14.1,1.95,4.58,CCOC(=O)c1c(NC(=O)c2sc3ccccc3c2Cl)sc2c1CCN(C)C2,3.6,0.568,0,–,–,0,33.33,33.33
1.87,0.321,2.32,CCC(=O)c1c(NC(=O)c2ccc(C)cc2)sc2c1CCN(CC)C2,> 11.8,0.479,0,–,–,0,33.33,33.33
3.35,4.6,0.465,CC(C)N1CCc2c(sc(NC(=O)COc3ccc(Cl)cc3Cl)c2C(N)=O)C1,3.18,0.595,0,–,–,20,33.33,0
> 14.1,2.02,0.457,CC(C)N1CCc2c(sc(NC(=O)c3sc4ccccc4c3Cl)c2C(N)=O)C1,4.25,0.552,0,–,–,0,33.33,0
> 11.4,> 11.4,> 11.4,N#Cc1cnc2c(F)cccc2c1Nc1ccc(Br)cc1,> 11.4,> 11.4,0,100,–,–,0,0
> 10.5,> 10.5,0.339,Cc1cc(NC(=O)C2CCCN(S(=O)(=O)c3ccccc3)C2)on1 (centres undefined),> 10.5,> 10.5,41.7,0,–,–,0,0
3.65,4.57,> 13.9,Cc1ccc(-n2ccnc2N2CCN(C(=O)c3ccccc3SC(F)F)CC2)cc1,13.9,0.531,58.3,100,–,–,0,0
> 12.9,> 12.9,0.416,O=C(C1CCCC1)N1CCc2ccc(NS(=O)(=O)c3ccc4c(c3)OCCO4)cc21,> 12.9,> 12.9,0,0,–,–,0,0
> 11.9,3.85,> 11.9,O=C(C1CC1)N1CCc2ccc(NS(=O)(=O)c3ccc4c(c3)CCCC4)cc21,1.28,0.829,0,0,–,–,0,0
> 13.5,> 13.5,0.437,COc1ccc(CC(=O)NCCS(=O)(=O)N2CCN(c3ncccn3)CC2)cc1OC,> 13.5,> 13.5,33.3,0,–,–,0,0
> 10.9,> 10.9,> 10.9,NC(=O)c1cc(-c2ccccc2)sc1NC(=O)c1cc2ccccc2o1,> 10.9,> 10.9,0,100,0,–,–,–
5.1,3.65,> 11.4,NC(=O)c1cc(-c2ccccc2)sc1NC(=O)Cc1ccc2c(c1)OCO2,> 11.4,> 11.4,0,100,0,–,–,–
1.39,0.146,2.79,CCSc1nnc(-c2ccccc2)c2sc(C)nc12,4.9,0.259,0,100,0,–,–,–
6.75,6.52,> 8.95,Cc1nc2c(SCC#N)nnc(-c3ccccc3)c2s1,> 8.95,0.444,0,25,0,–,–,–
0.152,> 11.4,3.69,Cc1ccc(N2CCn3c2nnc(C(=O)NCCC2=CCCCC2)c3=O)cc1,> 11.4,> 11.4,0,0,0,–,–,–
6.88,> 9.4,> 9.4,O=C(Nc1nnc(-c2ccno2)o1)c1nc2ccccc2s1,> 9.4,> 9.4,0,100,0,–,–,–
5.03,> 12.5,> 12.5,CC1CCCN(S(=O)(=O)c2ccc(C(=O)Nc3nnc(-c4ccno4)o3)cc2)C1 (centres undefined),> 12.5,> 12.5,0,100,0,–,–,–
> 8.08,> 8.08,> 8.08,O=C(NCCC1=CCCCC1)c1n[nH]c2ccccc12,> 8.08,> 8.08,0,100,0,–,–,–
> 8.38,2.65,> 8.38,CC(C)c1ccc(NC(=O)c2n[nH]c3ccccc23)cc1,> 8.38,2.58,0,100,0,–,–,–
> 9.13,> 9.13,> 9.13,O=C(NCCc1c[nH]c2ccccc12)c1n[nH]c2ccccc12,> 9.13,8.2,0,100,0,–,–,–
> 11,> 11,> 11,O=C(NCc1cc(-c2ccccc2F)on1)c1ccc(Br)o1,> 11,> 11,0,100,0,–,–,–
> 12.7,> 12.7,> 12.7,O=C(CC1CSc2nccc(=O)n21)Nc1cc(C(F)(F)F)cc(C(F)(F)F)c1 (centres undefined),> 12.7,> 12.7,0,100,0,–,–,–
6.43,4.07,> 12.6,Cc1cc(=O)n2c(n1)SCC2CC(=O)NCCC(c1ccccc1)c1ccccc1 (centres undefined),> 12.6,> 12.6,0,100,0,–,–,–
3.38,> 13.5,> 13.5,Cc1ccc2nc(-c3ccc(NC(=O)CC4CSc5nc(C)cc(=O)n54)cc3)sc2c1 (centres undefined),> 13.5,> 13.5,0,100,0,–,–,–
> 12.9,6.01,> 12.9,O=C(Nc1ccc(C(F)(F)F)cc1)N1CCN(Cc2nnnn2-c2ccccc2)CC1,> 12.9,> 12.9,–,100,–,–,0,0
> 12.2,> 12.2,3.95,CN(c1ccccc1)c1nnc(-c2ccc(NC(=O)Cc3cccs3)cc2)s1,> 12.2,> 12.2,–,100,–,–,0,25
